From article PMC10270725 (Journal of medicinal chemistry, 2023) come the findings set out here.

Test [1] addresses His-TEAD1-YBD recombinant protein (Homo sapiens, UniProt P28347). Description: TEAD1 TR-FRET biochemical assay. The settings on record: fixed time point 5 h. It counts as binding. The method, boiled down:
(§1)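 100 nM His-TEAD-YBD was pretreated with test compound for 5 h. Then 800 nM FAM-labeled tracer built from a reversible pan-TEAD inhibitor was added, with anti-6His Tb cryptate antibody (50 ng/mL final). TR-FRET was read at 490/520 nm. IC50 is mean ± SEM of two experiments, each with three biological replicates.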
A general note: Time-resolved FRET reads energy transfer from a long-lived donor to a nearby acceptor.

The subject of test [2] is TEAD transcription (pan-TEAD response element luciferase reporter) in NCI-H226 cells. The experiment in a line: TEAD gene reporter. Format: cell-based. In a few lines: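 NCI-H226 cells (RPMI1640, 10% FBS, 1% penicillin/streptomycin) were transduced with TEAD luciferase reporter lentivirus plus 8 μg/mL polybrene and puromycin-selected from day 3. Reporter cells were seeded at 1000 cells/well in 384-well plates and dosed with test compound for 3 days. One-Glo luciferase signal was normalized to CellTiter-Glo viability.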

Test [3] has as its target His-TEAD4-YBD recombinant protein (Homo sapiens, UniProt Q15561). The experiment in a line: TEAD4 TR-FRET biochemical assay. To be noted: fixed time point 5 h. It counts as binding. The method, boiled down: as §1
In test [4] the target is His-TEAD3-YBD recombinant protein (Homo sapiens, UniProt Q99594). The experiment in a line: TEAD3 TR-FRET biochemical assay. It counts as binding. The settings on record: fixed time point 5 h. The method, boiled down: as §1
Test [5] concerns the target His-TEAD2-YBD recombinant protein (Homo sapiens, UniProt Q15562). Description: TEAD2 TR-FRET biochemical assay. Format: binding. The settings on record: fixed time point 5 h. In a few lines:
as §1

Test [6] relates to NF2-sufficient NCI-H28 mesothelioma cells. The experiment in a line: Proliferation assay in NCI-H28 cells. It counts as cell-based.
The target of test [7] is recombinant TEAD1-YBD protein (Homo sapiens, UniProt P28347). The experiment in a line: Intact mass spectrometry analysis of covalent labeling. To be noted: 10-fold molar excess of compound, 1 h at rt. It counts as binding. In a few lines:
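TEAD1-YBD (residues 209−424, N-terminal 6×His) was expressed in Rosetta(DE3) pLysS and purified on cobalt resin, then by gel filtration. Protein was incubated with DMSO or test compound for 1 h at rt. It was desalted 4 min in 0.2 M acetic acid on a POROS 50R2 column and eluted with a 1-min 0–100% acetonitrile gradient in 0.2 M acetic acid. Analysis was electrospray (4.5 kV) ion-trap MS.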

By EC50 is commonly meant the concentration giving half of the maximal effect. As usually defined, the IC50 is the concentration that inhibits the measured activity by half.

His-TEAD3-YBD recombinant protein, sequence (Q99594 219-435 limits assumed): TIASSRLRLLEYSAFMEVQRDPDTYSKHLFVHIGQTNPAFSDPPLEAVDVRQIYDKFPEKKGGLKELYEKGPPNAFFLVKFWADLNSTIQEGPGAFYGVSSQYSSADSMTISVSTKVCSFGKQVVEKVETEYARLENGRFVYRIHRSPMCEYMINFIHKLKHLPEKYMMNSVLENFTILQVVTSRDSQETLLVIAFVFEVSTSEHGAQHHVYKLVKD
His-TEAD2-YBD recombinant protein, sequence (Q15562 217-447 limits assumed): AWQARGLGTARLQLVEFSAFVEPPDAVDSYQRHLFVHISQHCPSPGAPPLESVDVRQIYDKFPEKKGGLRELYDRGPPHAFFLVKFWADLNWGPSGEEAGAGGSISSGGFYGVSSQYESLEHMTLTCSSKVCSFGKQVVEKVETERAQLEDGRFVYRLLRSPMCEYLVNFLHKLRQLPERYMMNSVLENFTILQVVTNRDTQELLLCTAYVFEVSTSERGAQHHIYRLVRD
His-TEAD1-YBD recombinant protein, sequence (P28347 209-424): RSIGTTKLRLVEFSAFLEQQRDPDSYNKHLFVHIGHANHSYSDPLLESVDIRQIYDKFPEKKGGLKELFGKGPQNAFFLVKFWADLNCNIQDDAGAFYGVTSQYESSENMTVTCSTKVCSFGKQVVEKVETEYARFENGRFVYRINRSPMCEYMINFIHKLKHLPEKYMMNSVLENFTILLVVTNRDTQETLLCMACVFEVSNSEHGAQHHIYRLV
His-TEAD4-YBD recombinant protein, sequence (Q15561 217-434 limits assumed): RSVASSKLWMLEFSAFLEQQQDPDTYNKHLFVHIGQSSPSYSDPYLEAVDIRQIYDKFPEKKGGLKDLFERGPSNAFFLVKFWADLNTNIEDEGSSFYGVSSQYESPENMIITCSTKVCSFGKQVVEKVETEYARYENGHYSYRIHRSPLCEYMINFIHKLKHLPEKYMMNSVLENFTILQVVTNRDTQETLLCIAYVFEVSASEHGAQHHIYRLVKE
recombinant TEAD1-YBD protein, sequence (P28347 209-424): as the sequence (P28347 209-424) above

On to `C=CC(=O)N1C[C@@H](n2cc(-c3cccnc3)nn2)[C@H](OCc2ccc(C(F)(F)F)cc2)C1` (relative stereo) [Compound 1, 1-(trans-3-(4-(Pyridin-3-yl)-1H-1,2,3-triazol-1-yl)-4-((4-(trifluoromethyl)benzyl)oxy)pyrrolidin-1-yl)prop-2-en-1-one], for which the “TEAD1 TR-FRET IC50” value in test [1] was “low nanomolar”. The EC50 in test [2] (Homo sapiens, NCI-H226, 72 h, read-out: EC50 in the TEAD reporter assay) came to 106 ± 30 nM. In test [3], the “TEAD4 TR-FRET IC50” value is “low nanomolar”. In test [4], the “TEAD3 TR-FRET IC50” value is given as “low nanomolar”. For the same molecule, the “TEAD2 TR-FRET IC50” value in test [5] is reported as “low nanomolar”.
“1-(trans-4-(5-Fluoropyrimidin-2-ylamino)-3-(4-(trifluoromethyl)-benzyloxy)piperidin-1-yl)prop-2-en-1-one [Compound 16]”: the IC50 in test [2] (read-out: IC50 in the reporter gene assay (TEAD transcription), NCI-H226 reporter cells, 3 day treatment, mean ± SEM) was 171 ± 88 nM.
`C=CC(=O)N1C[C@@H](Nc2ncccn2)[C@H](OCc2ccc(C(F)(F)F)cc2)C1` (relative stereo) [Compound 14, 1-(trans-3-(Pyrimidin-2-ylamino)-4-((4-(trifluoromethyl)benzyl)-oxy)pyrrolidin-1-yl)prop-2-en-1-one]: in test [6], the “effect on proliferation of NCI-H28 cells” value is “limited effect”.
In the case of `C=C(F)C(=O)N1C[C@@H](Nc2ncccn2)[C@H](OCc2ccc(C(F)(F)F)cc2)C1` [Compound 22, 2-Fluoro-1-((3R,4R)-3-(pyrimidin-2-ylamino)-4-((4-(trifluoromethyl)benzyl)oxy)pyrrolidin-1-yl)prop-2-en-1-one], in test [6], the “effect on proliferation of NCI-H28 cells” value was “limited effect”. In test [7], the “covalent complex formation with TEAD1-YBD (intact mass shift)” value was “mass shift consistent with compound 22”.
As to `CN(C)C/C=C/C(=O)N1C[C@@H](n2cc(-c3cccnc3)nn2)[C@H](OCc2ccc(C(F)(F)F)cc2)C1` [Compound 19, (E)-4-(Dimethylamino)-1-((3R,4R)-3-(4-(pyridin-3-yl)-1H-1,2,3-triazol-1-yl)-4-(4-(trifluoromethyl)benzyloxy)pyrrolidin-1-yl)but-2-en-1-one], in test [1], the “TEAD1 TR-FRET IC50” value was “inactive”. Besides, the “IC50 in the reporter gene assay (TEAD transcription)” value in test [2] (NCI-H226 reporter cells, 3 day treatment, mean ± SEM) is reported as “did not inhibit”. For the same molecule, the “TEAD4 TR-FRET IC50” value in test [3] is “inactive”. The “TEAD3 TR-FRET IC50” value in test [4] is “inactive”. In addition, in test [5], the “TEAD2 TR-FRET IC50” value is “inactive”.
